Experimental data from different studies.
Compare with care: the assays were run in different laboratories.
Target: Serine/threonine-protein kinase Nek6 (NEK6, Homo sapiens, UniProt Q9HC98)

Structure (SMILES)	assay	setting	measurement	value
Nc1ncnc2occ(-c3ccc(NC(=O)Nc4cc(C(F)(F)F)ccc4F)cc3)c12	cell-free assay, inhibitor	20 µM	remaining signal	0.15%
COc1cc2ncnc(Nc3ccc(Oc4ccccc4)cc3C)c2cc1OC	enzyme activity, inhibitor	1 µM	inhibition	-8%
N#CCCc1ccc2c(c1)-c1[nH]c3ccc([N+](=O)[O-])cc3c1CC(=O)N2	cell-free assay	0.5 µM	remaining signal	101%
Cc1ccc(NC(=O)c2ccc(C)c(C(F)(F)F)c2)cc1C#Cc1nn(C2CCC(O)CC2)c2ncnc(N)c12 (stereo not shown)	cell-free assay	10 µM	remaining signal	98%
C[C@H](c1ccnc(Nc2nc3ccc(-c4cc(N(C)C)ncn4)cc3[nH]2)c1)N1CCN(C(=O)CC(F)(F)F)CC1	cell-free assay, competition with immobilised ligand	0.1 µM	remaining binding	83%
FC(F)(F)Oc1cccc(-c2cnc3ccc(-c4ccncc4)nn23)c1	enzyme activity, inhibitor, radiometric	5 µM	activity vs control	93%
Cn1cc(Cl)c2c(Oc3c(F)cc(Nc4cc(Cl)nc(N)n4)cc3F)ccnc21	cell-free assay, competition with immobilised ligand	0.1 µM	remaining binding	100%
COc1cc(/C=C/C(=O)CC(=O)/C=C/c2ccc(O)c(OC)c2)ccc1O	enzyme activity, inhibitor	1 µM	activity vs control	97%
CC(C)CC(=O)N1CCc2nc(-c3ccc(Br)cc3)nc(N(C)Cc3ccccc3)c2C1	cell-free assay, competition with immobilised ligand	0.1 µM	remaining binding	100%
CCN(CC)CCNC(=O)c1c(C)[nH]c(/C=C2\C(=O)Nc3ccc(F)cc32)c1C	enzyme activity, inhibitor	0.3 µM	inhibition	-14%
CCOCCn1cc(C(=O)Nc2ccc(-n3nc(-c4cccnc4)cc3C(F)(F)F)cn2)ccc1=O	cell-free assay, competition with immobilised ligand	1 µM	remaining binding	96%
O=C1NC(=O)c2cc(Nc3ccc(F)cc3)c(Nc3ccc(F)cc3)cc21	cell-free assay	0.5 µM	remaining signal	109%
CNC(=O)c1cc(Oc2ccc(NC(=O)Nc3ccc(Cl)c(C(F)(F)F)c3)cc2)ccn1	enzyme activity, inhibitor	0.3 µM	inhibition	-13%
